Results reported in PMC6482285 (Chembiochem : a European journal of chemical biology, 2014).
Several values for one entry are separate records, joined by “and”; a condition that tells them apart may be missing. Equal entries are not always repeated.

What was measured:
Format in all cases: biochemical
eEF-2K [1] = target: T1, eEF-2K (Homo sapiens, UniProt O00418); test: eEF-2K kinase assay, dose response; settings: 100 μM ATP
eEF-2K [2] = target: T1, eEF-2K; test: time dependent inhibition
Outline: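 eEF-2K (100 nM) incubated with test compound (0–500 μM) for 0–120 min in 25 mM HEPES pH 7.5, BSA, DTT, 5% DMSO. ADP protection used 0/250 μM compound ± 4 mM ADP; glutathione used 2.5 mM for 1 h. Diluted 50-fold into 30 °C assay buffer (150 μM CaCl2, 1 μM calmodulin, 50 μM peptide), started with 100 μM [γ-32P]ATP, read by P81 counting. E•I* formation fitted exponentially or globally for Kd, k2.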

eEF-2K C146S = eEF-2K C146S (Homo sapiens, UniProt O00418, C146S); test: kinase dose response and recovery assays with the C146S mutant
eEF-2K [3] = target: T1, eEF-2K; test: recovery experiments after 50-fold dilution, loss of E•I*
eEF-2K C146A = eEF-2K C146A (Homo sapiens, UniProt O00418, C146A); test: kinase dose response and recovery assays with the C146A mutant
eEF-2K Y236F = eEF-2K Y236F (Homo sapiens, UniProt O00418, Y236F); test: kinase dose response and recovery assays with the Y236F mutant
eEF-2K [4] = target: T1, eEF-2K; test: ADP binding to eEF-2K
[5] = 1 mM, 1 hour incubation, rapidly diluted

Q: `N#CC1=C(N)SC(N)=C(C#N)C1c1ccccc1F` [DFTD, 2,6-diamino-4-(2-fluorophenyl)-4H-thiopyran-3,5-dicarbonitrile] was tested. Which IC50 (eEF-2K [1]; apparent IC50, 10 minute incubation) did it give?
A: 110 µM

Q: And the Kd (eEF-2K [2])?
A: 140 µM

Q: And the “kobs for the formation of the E•I* complex” value (eEF-2K [2]; DFTD 250 μM in the absence of ADP)?
A: 0.0015 ± 0.0003 s⁻¹

Q: And the “kobs for the formation of the E•I* complex” value (eEF-2K [2]; DFTD 250 μM in the presence of ADP (4 mM))?
A: 0.0002 ± 0.00003 s⁻¹

Q: And the “effect of glutathione on the inactivation or the reversibility rate” value (eEF-2K [2]; DFTD 250 μM pre-incubated with 2.5 mM glutathione for 1 hour)?
A: no significant effect

Q: What about the “enzyme covalently bound at saturation” value (eEF-2K [2]; at saturation) of the same compound?
A: approximately 75%

Q: What about the “slow equilibrium on the enzyme (=k2/k-2)” value (eEF-2K [2]; global fit of Figures 2B and 2C) of the same compound?
A: 2.8

Q: What about the “k2 (inactivation step)” value (eEF-2K [2]; global fit of time-dependent and recovery experiments, KinTek Global Explorer) of the same compound?
A: 0.0017 s⁻¹

Q: And the IC50 (eEF-2K C146S)?
A: 655 µM

Q: And the time-dependence of inhibition (eEF-2K C146S)?
A: no time-dependence

Q: And the “recovery of enzyme activity after dilution” value (“recovery of enzyme activity” for short) (eEF-2K C146S; [5])?
A: maximal activity was attained immediately

Q: What about the “k-2 (disappearance of E•I*)” value (eEF-2K [3]; 250 μM, 1 hour incubation, 50-fold dilution, first order fit) of the same compound?
A: 0.0006 s⁻¹

Q: What about the “recovery of enzyme activity” value (eEF-2K [3]; wild type, 1 mM, 1 hour incubation, rapidly diluted) of the same compound?
A: slow recovery of activity

Q: And the IC50 (eEF-2K C146A)?
A: 890 µM

Q: What about the time-dependence of inhibition (eEF-2K C146A) of the same compound?
A: no time-dependence

Q: What about the “recovery of enzyme activity” value (eEF-2K C146A; [5]) of the same compound?
A: maximal activity was attained immediately

Q: And the IC50 (eEF-2K Y236F)?
A: 105 µM

Q: What about the “recovery of enzyme activity” value (eEF-2K Y236F; [5]) of the same compound?
A: slow recovery of activity

Q: With `COc1cccc(C2C(C#N)C(=O)NC(=O)C2C#N)c1` (stereo not shown) [MDP, 4-(3-methoxyphenyl)-2,6-dioxo-3,5-piperidinedicarbonitrile] as the compound, how does the “h (hill coefficient)” value (eEF-2K [1]; 60 minutes preincubation) read?
A: 0.93 ± 0.01

Q: And the “kobs for the formation of E•I* complex” value (eEF-2K [2]; MDP 500 μM)?
A: 0.0031 ± 0.0002 s⁻¹

Q: What about the “kobs for the loss of the E•I* complex (recovery of activity)” value (eEF-2K [3]; MDP 500 μM, 60 min, diluted 50-fold) of the same compound?
A: 0.00056 s⁻¹ and 0.00056 ± 0.00003 s⁻¹

Q: How did the Ki (eEF-2K [4]) turn out when `Nc1ncnc2c1ncn2[C@@H]1O[C@H](COP(=O)(O)OP(=O)(O)O)[C@@H](O)[C@H]1O` [ADP] was run?
A: ~1 mM
